According to ChEMBL document CHEMBL5058577, “EUbOPEN Chemogenomics Library 2 (Multiplex)” (2022):

System: U2OS
Assay: Multiplex assay against U2OS
Format: toxicity, cell-based
Conditions: human
How it was run: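 On a CQ1 microscope at 37°C and 5% CO2, live cells were imaged after compound addition. They had been stained at seeding with Hoechst33342, BioTracker Green Microtubule Cytoskeleton Dye, MitoTracker Red and Annexin V Alexa Fluor 680. CellPathfinder machine-learning gating assigned cells to Hoechst high-intensity objects or normal cells, normal cells to healthy, pyknosed or fragmented nuclei, and pyknosed cells to mitotic or apoptotic. Tubulin, mitochondrial-mass and membrane-permeability phenotypes are per cents of healthy-nucleus cells.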

[1] = 12 h, 1 µM, compound concentration 1 uM, replicate 1
[2] = 12 h, 1 µM, compound concentration 1 uM, replicate 2
[3] = 12 h, 10 µM, compound concentration 10 uM, replicate 1
[4] = 12 h, 10 µM, compound concentration 10 uM, replicate 2
[5] = 24 h, 1 µM, compound concentration 1 uM, replicate 1
[6] = 24 h, 1 µM, compound concentration 1 uM, replicate 2
[7] = 24 h, 10 µM, compound concentration 10 uM, replicate 1
[8] = 24 h, 10 µM, compound concentration 10 uM, replicate 2
[9] = 48 h, 1 µM, compound concentration 1 uM, replicate 1
[10] = 48 h, 1 µM, compound concentration 1 uM, replicate 2
[11] = 48 h, 10 µM, compound concentration 10 uM, replicate 1
[12] = 48 h, 10 µM, compound concentration 10 uM, replicate 2

Nc1nc(CC(=O)Nc2ccc(CCNC[C@H](O)c3ccccc3)cc2)cs1 [MIRABEGRON] was tested, and the “Population Apoptotic (%)” value [1] was 86%, the “Population Fragmented Nuclei (%)” value [1] was 24% and the “Population Healthy Nuclei (%)” value [1] was 62%. The “Population Hoechst High Intensity Objects (%)” value [1] was 1%, the “Population Membrane Permeable-Phenotype (%)” value [1] was 6% and the “Population Mitochondria Different-Phenotype (%)” value [1] was 3%. The “Population Mitotic Cells (%)” value [1] was 13%, the “Population Normal (%)” value [1] was 98% and the “Population Pyknosed Nuclei (%)” value [1] was 12%. For the same molecule, the “Population Tubulin-Different-Phenotype (%)” value [1] was 4%, the “Total Cell Count” value [1] was 240 and the “Population Apoptotic (%)” value [2] was 100%. For the same molecule, the “Population Fragmented Nuclei (%)” value [2] was 13%, the “Population Healthy Nuclei (%)” value [2] was 74% and the “Population Hoechst High Intensity Objects (%)” value [2] was 0%. For the same molecule, the “Population Membrane Permeable-Phenotype (%)” value [2] was 5%, the “Population Mitochondria Different-Phenotype (%)” value [2] was 2% and the “Population Mitotic Cells (%)” value [2] was 0%. For the same molecule, the “Population Normal (%)” value [2] was 99%, the “Population Tubulin-Different-Phenotype (%)” value [2] was 5% and the “Total Cell Count” value [2] was 107. The “Population Apoptotic (%)” value [3] was 86%, the “Population Fragmented Nuclei (%)” value [3] was 18% and the “Population Healthy Nuclei (%)” value [3] was 70%. For the same molecule, the “Population Hoechst High Intensity Objects (%)” value [3] was 1%, the “Population Membrane Permeable-Phenotype (%)” value [3] was 6% and the “Population Mitochondria Different-Phenotype (%)” value [3] was 2%. The “Population Mitotic Cells (%)” value [3] was 13%, the “Population Normal (%)” value [3] was 98% and the “Population Pyknosed Nuclei (%)” value [3] was 11%. The “Population Tubulin-Different-Phenotype (%)” value [3] was 4%, the “Total Cell Count” value [3] was 319 and the “Population Apoptotic (%)” value [4] was 66%. For the same molecule, the “Population Fragmented Nuclei (%)” value [4] was 21%, the “Population Healthy Nuclei (%)” value [4] was 71% and the “Population Hoechst High Intensity Objects (%)” value [4] was 0%. For the same molecule, the “Population Membrane Permeable-Phenotype (%)” value [4] was 7%, the “Population Mitochondria Different-Phenotype (%)” value [4] was 3% and the “Population Mitotic Cells (%)” value [4] was 33%. For the same molecule, the “Population Normal (%)” value [4] was 99%, the “Population Pyknosed Nuclei (%)” value [4] was 6% and the “Population Tubulin-Different-Phenotype (%)” value [4] was 1%. The “Total Cell Count” value [4] was 136, the “Population Apoptotic (%)” value [5] was 82% and the “Population Fragmented Nuclei (%)” value [5] was 21%. The “Population Healthy Nuclei (%)” value [5] was 70%, the “Population Hoechst High Intensity Objects (%)” value [5] was 2% and the “Population Membrane Permeable-Phenotype (%)” value [5] was 4%. The “Population Mitochondria Different-Phenotype (%)” value [5] was 2%, the “Population Mitotic Cells (%)” value [5] was 17% and the “Population Normal (%)” value [5] was 97%. For the same molecule, the “Population Pyknosed Nuclei (%)” value [5] was 8%, the “Population Tubulin-Different-Phenotype (%)” value [5] was 3% and the “Total Cell Count” value [5] was 289. The “Population Apoptotic (%)” value [6] was 58%, the “Population Fragmented Nuclei (%)” value [6] was 11% and the “Population Healthy Nuclei (%)” value [6] was 79%. For the same molecule, the “Population Hoechst High Intensity Objects (%)” value [6] was 0%, the “Population Membrane Permeable-Phenotype (%)” value [6] was 9% and the “Population Mitochondria Different-Phenotype (%)” value [6] was 3%. The “Population Mitotic Cells (%)” value [6] was 41%, the “Population Normal (%)” value [6] was 99% and the “Population Pyknosed Nuclei (%)” value [6] was 9%. For the same molecule, the “Population Tubulin-Different-Phenotype (%)” value [6] was 7%, the “Total Cell Count” value [6] was 125 and the “Population Apoptotic (%)” value [7] was 86%. The “Population Fragmented Nuclei (%)” value [7] was 17%, the “Population Healthy Nuclei (%)” value [7] was 75% and the “Population Hoechst High Intensity Objects (%)” value [7] was 1%. The “Population Membrane Permeable-Phenotype (%)” value [7] was 5%, the “Population Mitochondria Different-Phenotype (%)” value [7] was 3% and the “Population Mitotic Cells (%)” value [7] was 13%. The “Population Normal (%)” value [7] was 98%, the “Population Pyknosed Nuclei (%)” value [7] was 7% and the “Population Tubulin-Different-Phenotype (%)” value [7] was 3%. For the same molecule, the “Total Cell Count” value [7] was 405, the “Population Apoptotic (%)” value [8] was 76% and the “Population Fragmented Nuclei (%)” value [8] was 20%. For the same molecule, the “Population Healthy Nuclei (%)” value [8] was 71%, the “Population Membrane Permeable-Phenotype (%)” value [8] was 9% and the “Population Mitochondria Different-Phenotype (%)” value [8] was 5%. The “Population Mitotic Cells (%)” value [8] was 23%, the “Population Tubulin-Different-Phenotype (%)” value [8] was 4% and the “Total Cell Count” value [8] was 167. The “Population Apoptotic (%)” value [9] was 84%, the “Population Fragmented Nuclei (%)” value [9] was 17% and the “Population Healthy Nuclei (%)” value [9] was 72%. For the same molecule, the “Population Hoechst High Intensity Objects (%)” value [9] was 2%, the “Population Membrane Permeable-Phenotype (%)” value [9] was 4% and the “Population Mitochondria Different-Phenotype (%)” value [9] was 3%. The “Population Mitotic Cells (%)” value [9] was 15%, the “Population Normal (%)” value [9] was 97% and the “Population Pyknosed Nuclei (%)” value [9] was 9%. The “Population Tubulin-Different-Phenotype (%)” value [9] was 3%, the “Total Cell Count” value [9] was 394 and the “Population Apoptotic (%)” value [10] was 78%. The “Population Fragmented Nuclei (%)” value [10] was 12%, the “Population Healthy Nuclei (%)” value [10] was 74% and the “Population Membrane Permeable-Phenotype (%)” value [10] was 8%. For the same molecule, the “Population Mitotic Cells (%)” value [10] was 21%, the “Population Pyknosed Nuclei (%)” value [10] was 13% and the “Population Tubulin-Different-Phenotype (%)” value [10] was 7%. The “Total Cell Count” value [10] was 179, the “Population Apoptotic (%)” value [11] was 87% and the “Population Fragmented Nuclei (%)” value [11] was 14%. For the same molecule, the “Population Healthy Nuclei (%)” value [11] was 74%, the “Population Hoechst High Intensity Objects (%)” value [11] was 2% and the “Population Membrane Permeable-Phenotype (%)” value [11] was 5%. The “Population Mitochondria Different-Phenotype (%)” value [11] was 2%, the “Population Mitotic Cells (%)” value [11] was 12% and the “Population Normal (%)” value [11] was 97%. The “Population Pyknosed Nuclei (%)” value [11] was 10%, the “Population Tubulin-Different-Phenotype (%)” value [11] was 2% and the “Total Cell Count” value [11] was 534. The “Population Apoptotic (%)” value [12] was 70%, the “Population Healthy Nuclei (%)” value [12] was 78% and the “Population Membrane Permeable-Phenotype (%)” value [12] was 3%. For the same molecule, the “Population Mitochondria Different-Phenotype (%)” value [12] was 3%, the “Population Mitotic Cells (%)” value [12] was 29% and the “Population Pyknosed Nuclei (%)” value [12] was 7%. The “Population Tubulin-Different-Phenotype (%)” value [12] was 1% and the “Total Cell Count” value [12] was 232.
